This passage reports IC50 and inhibition results from ChEMBL document CHEMBL3414491, “Synthesis and antitumor activities evaluation of m-(4-morpholinoquinazolin-2-yl)benzamides in vitro and in vivo” (Eur J Med Chem, 2015).

Activity calls are given as the source filed them. The calls are words filed in the database; no cut-off is given here. Bounds are passed on as bounds.

Experiment [1] can be described thus: Antiproliferative activity against human HCT116 cells after 72 hrs by MTT assay. The experiment is classed as functional, cell-based. Conditions: HCT-116, 72 h. The essentials:
(§1)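 MTT: cells seeded at 1500–4000 per well, grown 24 h, then given serial dilutions (1% DMSO final) for 72 h at 37 °C. MTT was added for 4 h, formazan dissolved in DMSO and absorbance read at 490 nm. Three separate experiments in triplicate; IC50 is the concentration giving 50% cell death versus control.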
(In general: Formazan colour is commonly taken as a measure of viable cells.)

The test system of another experiment is MCF7. Description: Antiproliferative activity against human MCF7 cells after 72 hrs by MTT assay. Format: functional, cell-based. Conditions: MCF7, 72 h. Summed up:
as §1

A further experiment relates to A549. The experiment can be described thus: Antiproliferative activity against human A549 cells after 72 hrs by MTT assay. To be noted: A549, 72 h. The experiment is classed as functional, cell-based. Summed up: as §1
The nature of experiment [2]: Antiproliferative activity against human U87MG cells after 72 hrs by MTT assay. Format: functional, cell-based, U-87MG ATCC. To be noted: U-87 MG. Summed up: as §1
The nature of experiment [3]: Inhibition of PI3K-mediated PI3K/Akt/mTOR pathway in human HCT116 cells assessed as reduction in Akt Ser473 phosphorylation at 10 uM incubated for 1 hr by Western blot method. Format: cell-based. To be noted: HCT-116. Summed up: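 HCT-116 cells were seeded at 5 × 10⁵ per well and grown 16 h at 37 °C, then exposed to 10 µM for 1 h; vehicle control was 0.5% DMSO. Lysates were normalised by BCA, run on 10% SDS-PAGE, transferred to nitrocellulose and probed for AKT and p-Ser473 AKT, with β-actin as loading control. Detection was by chemiluminescence; bands were quantified densitometrically.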
A general note: A western blot detects proteins with antibodies after separation by electrophoresis.

The next experiment concerns the target PI3K p110 beta/p85 alpha (Homo sapiens, UniProt P42338). Description: Inhibition of p110beta/p85alpha (unknown origin) using L-alpha-phosphatidylinositol incubated for 40 mins by ADP depletion detection based luciferase assay. Format: protein-complex assay.
Experiment [4] has as its target PI3-kinase subunit gamma/Phosphoinositide 3-kinase regulatory subunit 5 (Homo sapiens, UniProt P48736). Description: Inhibition of p110gamma/PIK3R5 (unknown origin) using L-alpha-phosphatidylinositol incubated for 40 mins by ADP depletion detection based luciferase assay. Format: protein-complex assay.
Experiment [5] concerns the target PI3-kinase p110-delta/p85-alpha (Homo sapiens, UniProt O00329). The experiment can be described thus: Inhibition of p110delta/p85alpha (unknown origin) using L-alpha-phosphatidylinositol incubated for 40 mins by ADP depletion detection based luciferase assay. Format: protein-complex assay.
For experiment [6], the target named is PI3-kinase p110-alpha/p85-alpha (Homo sapiens, UniProt P42336). Description: Inhibition of p110alpha/p85alpha (unknown origin) using L-alpha-phosphatidylinositol incubated for 40 mins by ADP depletion detection based luciferase assay. Format: protein-complex assay.
PI3-kinase p110-alpha/p85-alpha, sequence (P27986 whole entry): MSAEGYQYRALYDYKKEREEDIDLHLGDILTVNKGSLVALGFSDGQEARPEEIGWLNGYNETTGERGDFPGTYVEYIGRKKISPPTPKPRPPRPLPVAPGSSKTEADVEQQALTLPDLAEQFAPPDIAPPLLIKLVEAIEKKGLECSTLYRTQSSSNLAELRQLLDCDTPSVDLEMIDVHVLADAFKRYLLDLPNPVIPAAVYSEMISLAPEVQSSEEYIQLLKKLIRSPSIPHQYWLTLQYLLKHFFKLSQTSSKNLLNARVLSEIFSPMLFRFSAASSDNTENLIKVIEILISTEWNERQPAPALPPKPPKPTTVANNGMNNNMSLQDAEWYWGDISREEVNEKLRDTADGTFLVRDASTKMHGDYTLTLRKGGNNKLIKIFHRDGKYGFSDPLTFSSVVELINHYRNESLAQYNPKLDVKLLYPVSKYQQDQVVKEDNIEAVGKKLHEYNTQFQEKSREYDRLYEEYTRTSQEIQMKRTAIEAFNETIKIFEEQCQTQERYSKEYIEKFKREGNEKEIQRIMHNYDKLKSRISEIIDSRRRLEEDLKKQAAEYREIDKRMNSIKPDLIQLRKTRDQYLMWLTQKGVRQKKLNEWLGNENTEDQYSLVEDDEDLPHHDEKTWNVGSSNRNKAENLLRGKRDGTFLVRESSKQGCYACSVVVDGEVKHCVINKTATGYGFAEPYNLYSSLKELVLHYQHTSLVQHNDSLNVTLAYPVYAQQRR
PI3-kinase p110-alpha/p85-alpha, sequence (P42336 whole entry): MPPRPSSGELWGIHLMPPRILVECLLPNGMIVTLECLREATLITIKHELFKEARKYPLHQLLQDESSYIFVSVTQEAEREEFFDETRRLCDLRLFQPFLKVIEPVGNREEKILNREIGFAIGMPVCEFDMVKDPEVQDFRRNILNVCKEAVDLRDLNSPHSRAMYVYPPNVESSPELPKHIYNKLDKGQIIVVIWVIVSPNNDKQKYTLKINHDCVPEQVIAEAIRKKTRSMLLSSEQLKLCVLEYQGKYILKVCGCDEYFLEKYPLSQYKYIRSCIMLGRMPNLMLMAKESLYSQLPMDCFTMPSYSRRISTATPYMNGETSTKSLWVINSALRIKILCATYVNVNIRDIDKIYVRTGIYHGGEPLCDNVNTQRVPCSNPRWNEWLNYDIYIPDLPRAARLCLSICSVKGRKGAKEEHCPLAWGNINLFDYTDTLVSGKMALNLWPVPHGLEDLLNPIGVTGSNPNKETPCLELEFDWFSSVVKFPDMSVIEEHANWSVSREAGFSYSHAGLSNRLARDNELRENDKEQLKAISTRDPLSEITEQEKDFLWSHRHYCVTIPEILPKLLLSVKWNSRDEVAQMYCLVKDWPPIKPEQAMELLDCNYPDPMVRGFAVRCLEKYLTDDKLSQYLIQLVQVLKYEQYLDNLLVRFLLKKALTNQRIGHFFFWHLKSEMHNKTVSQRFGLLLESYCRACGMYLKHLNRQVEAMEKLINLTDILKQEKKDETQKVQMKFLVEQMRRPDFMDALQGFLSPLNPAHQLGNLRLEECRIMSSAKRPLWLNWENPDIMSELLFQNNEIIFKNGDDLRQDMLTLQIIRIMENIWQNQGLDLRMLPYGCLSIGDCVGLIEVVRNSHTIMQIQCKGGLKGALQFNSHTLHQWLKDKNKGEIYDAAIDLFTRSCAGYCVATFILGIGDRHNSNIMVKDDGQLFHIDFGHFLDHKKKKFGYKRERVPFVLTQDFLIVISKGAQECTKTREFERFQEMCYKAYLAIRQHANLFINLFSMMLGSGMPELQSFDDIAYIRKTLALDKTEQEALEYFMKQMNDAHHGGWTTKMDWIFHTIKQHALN

PI3-kinase p110-delta/p85-alpha, sequence (P27986 whole entry): as the sequence (P27986 whole entry) above
PI3-kinase p110-delta/p85-alpha, sequence (O00329 whole entry): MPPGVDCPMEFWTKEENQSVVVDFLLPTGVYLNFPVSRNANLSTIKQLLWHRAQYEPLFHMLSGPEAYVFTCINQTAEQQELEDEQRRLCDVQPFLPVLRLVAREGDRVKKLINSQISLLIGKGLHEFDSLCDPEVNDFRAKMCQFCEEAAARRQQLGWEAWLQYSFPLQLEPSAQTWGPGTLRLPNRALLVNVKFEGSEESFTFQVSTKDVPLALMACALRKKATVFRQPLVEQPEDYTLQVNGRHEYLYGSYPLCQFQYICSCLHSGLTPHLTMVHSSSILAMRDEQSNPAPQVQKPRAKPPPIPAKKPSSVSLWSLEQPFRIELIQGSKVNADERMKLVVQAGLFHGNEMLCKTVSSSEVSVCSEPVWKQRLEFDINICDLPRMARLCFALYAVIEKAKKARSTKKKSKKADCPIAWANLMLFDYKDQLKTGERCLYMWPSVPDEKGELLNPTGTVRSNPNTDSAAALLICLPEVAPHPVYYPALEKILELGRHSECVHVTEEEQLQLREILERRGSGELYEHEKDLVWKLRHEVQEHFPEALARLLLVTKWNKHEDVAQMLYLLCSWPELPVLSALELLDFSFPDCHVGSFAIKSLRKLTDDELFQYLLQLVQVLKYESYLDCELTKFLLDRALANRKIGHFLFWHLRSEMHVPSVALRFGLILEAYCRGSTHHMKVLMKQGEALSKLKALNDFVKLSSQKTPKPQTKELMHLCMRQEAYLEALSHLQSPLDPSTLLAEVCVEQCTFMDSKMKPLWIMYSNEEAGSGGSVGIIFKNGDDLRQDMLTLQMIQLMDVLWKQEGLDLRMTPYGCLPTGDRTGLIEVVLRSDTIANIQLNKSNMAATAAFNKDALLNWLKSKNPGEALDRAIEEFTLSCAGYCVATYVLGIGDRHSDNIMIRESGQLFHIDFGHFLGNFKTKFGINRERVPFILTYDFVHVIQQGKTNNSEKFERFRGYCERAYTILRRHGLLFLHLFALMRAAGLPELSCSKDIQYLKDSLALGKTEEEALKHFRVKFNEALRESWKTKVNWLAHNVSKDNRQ
PI3K p110 beta/p85 alpha, sequence (P27986 whole entry): as the sequence (P27986 whole entry) above
PI3K p110 beta/p85 alpha, sequence (P42338 whole entry): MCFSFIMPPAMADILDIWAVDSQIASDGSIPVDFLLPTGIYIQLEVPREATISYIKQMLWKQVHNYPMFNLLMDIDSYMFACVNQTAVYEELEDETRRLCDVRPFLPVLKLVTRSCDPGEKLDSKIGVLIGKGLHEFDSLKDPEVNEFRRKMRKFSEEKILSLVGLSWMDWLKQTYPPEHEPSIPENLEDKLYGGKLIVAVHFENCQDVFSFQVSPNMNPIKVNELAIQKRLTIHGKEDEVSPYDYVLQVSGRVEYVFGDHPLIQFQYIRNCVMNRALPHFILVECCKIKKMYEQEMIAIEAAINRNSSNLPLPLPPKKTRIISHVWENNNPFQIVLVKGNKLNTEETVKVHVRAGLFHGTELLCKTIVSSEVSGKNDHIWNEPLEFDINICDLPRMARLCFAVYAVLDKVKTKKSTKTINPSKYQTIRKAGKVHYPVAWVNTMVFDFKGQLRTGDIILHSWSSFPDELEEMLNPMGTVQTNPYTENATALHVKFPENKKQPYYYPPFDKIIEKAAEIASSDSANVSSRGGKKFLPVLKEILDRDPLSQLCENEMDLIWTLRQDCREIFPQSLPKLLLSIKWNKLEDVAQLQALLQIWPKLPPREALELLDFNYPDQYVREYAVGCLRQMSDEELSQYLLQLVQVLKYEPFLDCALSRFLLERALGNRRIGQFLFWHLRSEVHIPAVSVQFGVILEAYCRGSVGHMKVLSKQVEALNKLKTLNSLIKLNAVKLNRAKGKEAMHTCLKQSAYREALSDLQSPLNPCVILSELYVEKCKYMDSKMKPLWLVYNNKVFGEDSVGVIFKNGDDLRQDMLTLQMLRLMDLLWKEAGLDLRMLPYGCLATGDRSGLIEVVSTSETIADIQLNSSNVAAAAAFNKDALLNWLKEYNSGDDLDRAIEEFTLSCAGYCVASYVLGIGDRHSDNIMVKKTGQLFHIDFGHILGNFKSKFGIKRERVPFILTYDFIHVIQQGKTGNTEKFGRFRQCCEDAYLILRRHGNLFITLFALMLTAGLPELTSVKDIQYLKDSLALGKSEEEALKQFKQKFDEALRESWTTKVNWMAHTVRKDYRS

The term IC50 denotes the concentration that gives 50% inhibition. In the case of `COCCOc1cc2nc(-c3cc(OC)cc(C(N)=O)c3)nc(N3CCOCC3)c2cc1OCCOC`, the IC50 in experiment [1] was 9040 nM; with MCF7 it was 7.52 µM.

As for `COCCOc1cc2nc(-c3cc(OC)cc(C(N)=O)c3)nc(N3CCOCC3)c2cc1OC`, the IC50 in experiment [1] is 2700 nM; in the experiment with MCF7, over 20 µM.

For `COc1cc(C(N)=O)cc(-c2nc(N3CCOCC3)c3cc(OC)c(OCCN4CCOCC4)cc3n2)c1`, the figures for the IC50 (in experiment [1]; with MCF7) were 4720 nM and 5.66 µM, respectively.

As for `COc1cc2nc(-c3ccc(OCc4ccccc4)c(C(N)=O)c3)nc(N3CCOCC3)c2cc1OC`, the IC50 stood at 5030 nM in [1] and 7.9 µM in the experiment on MCF7.

For the compound `COc1cc2nc(-c3cccc(C(=O)N(C)C)c3)nc(N3CCOCC3)c2cc1OC`, the IC50 is 4730 nM in [1] and 5.01 µM in the experiment on MCF7.

For `COc1cc(C(N)=O)cc(-c2nc(N3CCOCC3)c3cc(OC)c(OCCN4CCCCC4)cc3n2)c1`, the IC50 in [1] was 1280 nM; in the experiment with MCF7, 6.38 µM.

For `CNC(=O)c1cccc(-c2nc(N3CCOCC3)c3cc(OC)c(OC)cc3n2)c1`, the IC50 in experiment [1] amounted to 2520 nM; in the experiment with MCF7 it was 6.2 µM.

Take `COc1cc2nc(-c3cccc(C(N)=O)c3)nc(N3CCOCC3)c2cc1OC`: the IC50 with A549 was found to be 26.1 µM; in experiment [1] it was 900 nM; in the experiment with MCF7 it was 2.14 µM; in [2] it was 1570 nM.

Consider `COc1cc2nc(-c3cnc(N)nc3)nc(N3CCOCC3)c2cc1OC`, for which the IC50 was found to be 3.21 µM with A549, 420 nM in experiment [1], 1.38 µM with MCF7 and 5000 nM in experiment [2].

As for `COc1cc2nc(-c3ccc(Cl)c(C(N)=O)c3)nc(N3CCOCC3)c2cc1OC`, the IC50 in [1] was determined as 2970 nM; in the experiment with MCF7, 4.24 µM.

As for `COc1cc(C(N)=O)cc(-c2nc(N3CCOCC3)c3cc(OC)c(OC)cc3n2)c1`, the IC50 in the experiment with A549 came to 9.22 µM; in experiment [1], 450 nM; with MCF7 it was 1.75 µM; in experiment [2], 1010 nM.

For `COC(=O)c1cccc(-c2nc(N3CCOCC3)c3cc(OC)c(OC)cc3n2)c1`, the IC50 in experiment [1] came out at 1070 nM; with MCF7 it was 3.44 µM.

`CS(=O)(=O)N1CCN(Cc2cc3nc(-c4cccc5[nH]ncc45)nc(N4CCOCC4)c3s2)CC1` [PICTILISIB]: the IC50 turned out to be 2.28 µM with A549, 370 nM in experiment [1], 1.09 µM with MCF7 and 1240 nM in experiment [2]. In experiment [3], the inhibition entry was “Active”.

As for `COc1cc2nc(-c3cc(C(N)=O)cc(C(F)(F)F)c3)nc(N3CCOCC3)c2cc1OC`, the IC50 came out at 4.75 µM in the experiment on A549, 710 nM in [1], 2.03 µM in the experiment on MCF7 and 1190 nM in [2].

`COc1cc2nc(-c3cccc(C(=O)O)c3)nc(N3CCOCC3)c2cc1OC`: the values for the IC50 (in experiment [1]; with MCF7) were 12500 nM and over 20 µM, respectively.

`COCCOc1cc2c(N3CCOCC3)nc(-c3cc(OC)cc(C(N)=O)c3)nc2cc1OC`: the IC50 worked out at 890 nM in [1] and 5.19 µM in the experiment with MCF7.

In the case of `COc1cc2nc(-c3ccc(OC)c(C(N)=O)c3)nc(N3CCOCC3)c2cc1OC`, the IC50 in the experiment on A549 is 9.63 µM; in [1], 470 nM; with MCF7, 1.22 µM; in [2], 1900 nM.

On to `COc1cc(C(N)=O)cc(-c2nc(N3CCOCC3)c3cc(OC)c(OCC(=O)N4CCN(C)CC4)cc3n2)c1`, for which the IC50 in [1] stood at 9440 nM; with MCF7, 18.7 µM.

In the case of `COc1cc2nc(-c3cc(OCc4ccccc4)cc(C(N)=O)c3)nc(N3CCOCC3)c2cc1OC`, the IC50 came to 3830 nM in experiment [1] and 6.93 µM in the experiment on MCF7.

Take `COc1cc2nc(-c3cccc(NC(C)=O)c3)nc(N3CCOCC3)c2cc1OC`: the values for the IC50 (in [1]; in the experiment on MCF7) were 1420 nM and 3.49 µM, respectively.

For `COc1cc(C(N)=O)cc(-c2nc(N3CCOCC3)c3cc(OC)c(OCC4CCOCC4)cc3n2)c1`, the IC50 in experiment [1] stood at 3140 nM; with MCF7, 8.52 µM.

Regarding `COc1cc2nc(-c3cc(O)cc(C(N)=O)c3)nc(N3CCOCC3)c2cc1OC`, the IC50 with A549 is 17.2 µM; at PI3K p110 beta/p85 alpha it was 454 nM; in experiment [1], 880 nM; in experiment [4] it was 394 nM; in experiment [5], 260 nM; in [6] it was 53 nM. Moreover, the IC50 with MCF7 is 2.64 µM; in [2], 1840 nM.

Regarding `COc1cc2nc(-c3ccc(O)c(C(N)=O)c3)nc(N3CCOCC3)c2cc1OC`, the IC50 came out at 2770 nM in [1] and 7.42 µM in the experiment with MCF7.

As to `CNC(=O)COc1cc2nc(-c3cc(OC)cc(C(N)=O)c3)nc(N3CCOCC3)c2cc1OC`, the values for the IC50 (in experiment [1]; in the experiment with MCF7) were 21700 nM and 14.9 µM, respectively.

For the compound `COc1cc(C(N)=O)cc(-c2nc(N3CCOCC3)c3cc(OC)c(OCc4ccccc4)cc3n2)c1`, the IC50 in [1] was 6450 nM; in the experiment with MCF7, 10.3 µM.

For the compound `COc1cc(C(N)=O)cc(-c2nc(N3CCOCC3)c3cc(OC)c(OCCN4CCCC4)cc3n2)c1`, the IC50 in the experiment on A549 was 9.37 µM; in experiment [1], 810 nM; in the experiment on MCF7, 1.01 µM; in experiment [2] it was 2450 nM.

Turning to `COc1cc(C(N)=O)cc(-c2nc(N3CCOCC3)c3cc(OC)c(OCC(=O)N4CCOCC4)cc3n2)c1`, the IC50 in experiment [1] was found to be 6480 nM; in the experiment on MCF7, 24.4 µM.

As to `COc1cc2nc(-c3ccc(C(N)=O)cc3)nc(N3CCOCC3)c2cc1OC`, the values for the IC50 (in experiment [1]; with MCF7) were 1250 nM and 4.6 µM, respectively.

In the case of `COc1cc2nc(-c3ccc(NC(C)=O)cc3)nc(N3CCOCC3)c2cc1OC`, the IC50 in experiment [1] worked out at 1090 nM; in the experiment on MCF7, 3.61 µM.
